MrgX1 antagonist: antagonists of human MrgX1 receptor, primary screen, HEK293 cells, Fluo-4 calcium flux | Mas-related G-protein coupled receptor member X1 (Homo sapiens), Q96LB2 | BAM8-22 antagonism; hits give low values | B-score at 10 µM | 310,000 compounds, 1.3% hits;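 active = calcium-response B-score plate-corrected more than 3 library SD below zero, starting fluorescence within 5 deviations, no agonist response on first addition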;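 also: peak minus trough fluorescence over baseline after final BAM8-22 challenge near maximal dose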
Target sequence (Q96LB2 whole entry, looked up): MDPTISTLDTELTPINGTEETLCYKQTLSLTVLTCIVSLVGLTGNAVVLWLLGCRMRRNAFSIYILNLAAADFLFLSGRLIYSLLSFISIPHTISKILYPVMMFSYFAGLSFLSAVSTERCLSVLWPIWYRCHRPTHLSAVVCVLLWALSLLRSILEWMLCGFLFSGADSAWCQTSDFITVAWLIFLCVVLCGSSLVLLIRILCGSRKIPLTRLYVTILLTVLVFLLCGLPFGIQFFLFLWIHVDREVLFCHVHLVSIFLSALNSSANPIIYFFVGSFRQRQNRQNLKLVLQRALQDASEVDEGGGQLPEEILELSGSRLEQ
Cl transport mod: KCC2 cotransporter modulators, thallium flux, primary screen, cell-based, HEK293 KCC2, FluoZin-2 fluorescence, MLSMR | B-score of Tl+ flux slope (higher = more flux/activation; lower = inhibition) at 10 µM | KCC2 cells, thallium flux FluoZin-2 fluorescence | Solute carrier family 12 member 5 (Homo sapiens), Q9H2X9 | 190,000 compounds, 2.2% hits | AID 1456, 2008;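 active = thallium flux slope and its plate-corrected score both differing from the plate sample mean at a set confidence after two filtering rounds, in either direction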;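 also: slope of fluorescence scaled to starting intensity during 10 to 20 s after thallium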
MrgX1 PAM: positive allosteric modulators of MrgX1, primary screen, HEK293 cells, Fluo-4 calcium flux | Mas-related G-protein coupled receptor member X1 (Homo sapiens), Q96LB2 | AID 588675, 2011 | FDSS; hits give high values | 310,000 compounds, 0.63% hits | B-score at 10 µM;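 active = plate-corrected calcium response at least 3 library SD above typical, normal starting fluorescence, not activating the receptor alone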;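 also: compound read alongside a low EC10 to EC30 dose of BAM8-22 agonist; peak minus trough fluorescence over baseline measured at the second addition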
RGS4 pot: RGS4 potentiators or activators, primary screen, cell-based, HEK293 M3R inducible RGS4, calcium flux; carbachol calcium flux Fluo4; hits give low values; B-score at 10 µM; 310,000 compounds, 0.92% hits; AID 463111, 2010;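 active = B-score of the integrated calcium signal more than 4 SD below the library mean, with starting fluorescence not abnormally high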;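 also: negative B-score means reduced calcium response which marks RGS4 activation or potentiation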
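Test system: HEK293 cells with stable M3R and inducible RGS4; also added: carbachol at ECmax as muscarinic agonist stimulus; schedule: dye loading 30 min 37 °C, buffer rest 30 min RT; technique: kinetic calcium fluorescence imaging with Fluo4-AM dye, 2 µM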
MrgX1 ag: agonists of human MrgX1 receptor, primary screen, HEK293 cells, Fluo-4 calcium flux. Mas-related G-protein coupled receptor member X1 (Homo sapiens), Q96LB2. Fluo-4 calcium fluorescence, agonist mode; hits give high values. B-score at 10 µM. 310,000 compounds, 0.44% hits;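 active = calcium response B-score plate-corrected fluorescence ratio at least 3 library SD, with starting fluorescence B-score inside 5 SD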
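Material: MrgX1-expressing HEK293 cells / Dosing: compound as first of three additions / Incubation: overnight seeding, then 1 h dark dye loading / Signal: Fluo-4 NW calcium fluorescence / Evaluation: B-scored fluorescence response ratio / Benchmarks: positive and negative control wells on each plate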
RGS4 block: RGS4 inhibitors, primary screen, cell-based, HEK293 M3R inducible RGS4, calcium flux | Regulator of G-protein signaling 4 (Homo sapiens), P49798 | Fluo-4 calcium flux; hits give high values; triggered by carbachol at its EC20 | B-score at 10 µM | 310,000 compounds, 0.45% hits | AID 463165, 2010;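 active = B-score, a plate-corrected calcium signal, over three deviations above library mean, with baseline fluorescence within five deviations of library mean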;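 also: RGS4 expression induced by doxycycline in cells with stable M3 receptor; B-score is computed from the integrated fluorescence ratio over baseline after carbachol; higher B-score means a larger calcium signal and so more RGS4 inhibition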
Target sequence (P49798 whole entry, looked up): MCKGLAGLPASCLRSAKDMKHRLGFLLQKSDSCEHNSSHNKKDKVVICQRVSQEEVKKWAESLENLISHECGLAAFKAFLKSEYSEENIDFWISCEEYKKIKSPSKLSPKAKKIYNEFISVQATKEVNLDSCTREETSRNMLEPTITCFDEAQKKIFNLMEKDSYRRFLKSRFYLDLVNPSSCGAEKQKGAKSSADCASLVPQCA
The depositor's hits bear a star; i = inactive; x = no result given. This is a sample that favours compounds with a hit; in the whole collection about 4.7% have one here.

SMILES	MrgX1 antagonist	Cl transport mod	MrgX1 PAM	RGS4 pot	MrgX1 ag	RGS4 block
O=C(NCC1CCOCC1)c1ccc2nc(Cc3cccc(Cl)c3)oc2c1	i	x	i	i	i	i
Cn1c(/C(C#N)=C(\O)c2cccc(F)c2)nc2ccccc21	-5.38*	x	i	i	i	i
CCCCN(C(=O)c1ccc2c(c1)OCCO2)c1c(N)n(CC(C)C)c(=O)[nH]c1=O	i	x	i	i	i	i
Cc1cccc(NC(=S)N2CCN(c3ccccc3)CC2)c1	i	x	i	i	i	i
CC1(C)Cc2c(c(-c3ccco3)nc3sc4c(NCCCO)ncnc4c23)CO1	i	-0.0663	i	i	i	i
COc1cccc(N/C(SC)=C(/C#N)C(=O)NCc2cccs2)c1	i	0.195	i	-7.53*	i	i
Cc1nn(C)c(C)c1/C=N/N=C1\CCC2C3CCc4cc(O)ccc4C3CCC12C (centres undefined)	-5.64*	0.254	i	i	i	i
COc1ccc(C2=NOC(Cn3nc(C(=O)NCC4CC4)cc3-c3ccccc3)C2)cc1 (centres undefined)	i	x	7.89*	i	i	i
CC(NC(=O)c1ccccc1)c1nnc(SCC(=O)NC2CCCC2)n1C (centres undefined)	i	x	i	i	i	i
Cc1cc(C(C)(C)C)ccc1OCCCCN1CCCC1	i	0.324	i	i	i	i
O=c1c2ccccc2ncn1-c1cccc(Br)c1	i	x	i	i	i	i
CCN(CC(=O)NCc1ccc(Cl)cc1)C(=O)CCC(=O)c1ccc(F)cc1	i	x	i	i	i	i
Cc1ccc2c(C)c(C(=O)Nc3ccc(S(=O)(=O)Nc4onc(C)c4C)cc3)oc2c1	i	x	i	i	i	i
O=S(=O)(c1ccc2nc(Nc3ccccc3)ccc2c1)N1CCCCC1	i	x	i	i	i	i
CCCCCc1ccc(OCCOCCn2c[n+](C)c3ccccc32)c(CCCCC)c1	x	0.0367	x	-7.59*	x	i
O=C(Nc1nnc(CSCc2ccc(F)cc2)s1)c1cccc([N+](=O)[O-])c1	i	-0.403	i	i	i	i
COc1ccc(-n2cccc2/C=C/[N+](=O)[O-])cc1	i	-0.789	i	i	32.9*	i
CCn1c(O)c(N=NC(=O)CNc2cccc(C)c2)c2ccccc21	i	5.56*	i	i	i	i
CCOc1ccc(NC2=C(OC)C(=O)c3ccccc3C2=O)cc1	i	0.276	7.35*	i	i	i
N#Cc1ccc(NC(=O)CNc2cc(S(=O)(=O)N3CCOCC3)ccc2NCC2CCCO2)cc1 (centres undefined)	i	1.05	6.61*	i	i	i
O=C(N/N=C/c1cc([N+](=O)[O-])ccc1O)C(O)(c1ccccc1)c1ccccc1	i	x	9.37*	i	i	i
Cc1ccc(/C=C/c2nc3ccccc3s2)s1	i	1.14	i	i	i	i
CCN(C(=O)CSc1nnc(-c2ccccc2Br)o1)C1CCS(=O)(=O)C1 (centres undefined)	i	-0.949	i	i	i	i
COc1ccc(NC(=O)c2cccc(NC3=NC4CS(=O)(=O)CC4S3)c2)cc1Cl (centres undefined)	i	x	i	i	i	i
Cc1cc(C)n(C(=O)c2c([N+](=O)[O-])c(C)nn2C)n1	-7.67*	-0.409	i	i	i	i
SMILES	MrgX1 antagonist	Cl transport mod	MrgX1 PAM	RGS4 pot	MrgX1 ag	RGS4 block
O=C(NC1CCCC1)C1CCN(S(=O)(=O)c2ccccc2)CC1	i	x	i	i	i	i
CCc1cc2c(=O)n(CCC(C)C)c(=S)[nH]c2s1	i	72.7*	i	i	i	i
Cc1ccc(SC/C(O)=C(\C#N)c2nc3ccccc3n2C)cc1	i	1.81	i	i	i	i
CCn1nc(C(=O)Nc2ccccc2N2CCCC2)c2ccccc2c1=O	i	x	11.7*	-8.73*	i	i
OCc1nc2ccccc2n1CCCOc1ccc(Br)cc1	i	-2.91*	i	i	i	i
Cc1ccc(/C=C2\SC(=S)N(NS(=O)(=O)c3ccc(C)cc3)C2=O)cc1	i	x	i	-8.17*	i	i
CS(=O)(=O)/C(C#N)=C\c1cnc(S(=O)(=O)c2ccccc2)s1	i	x	i	i	29.5*	i
CC(=O)c1c(C)[nH]c(C(=O)CSc2ncnc3sc(-c4ccccc4)cc23)c1C	i	28.8*	i	i	i	i
O=C(C1CC1)N1N=C(c2ccccc2)CC1(O)C(F)(F)F (centres undefined)	i	x	i	i	i	i
COc1ccc(CNC(=O)Cc2csc(Nc3nc(=S)[nH]c4ccccc34)n2)cc1	i	7*	i	i	i	i
Cc1ccc(S(=O)(=O)NN2C(=O)/C(=C\c3ccc(Cl)cc3)SC2=S)cc1	i	x	i	i	i	i
C#CCN1C(=O)S/C(=C/c2cc(C)n(CC)c2C)C1=O	i	0.493	i	i	i	i
O=C(COc1ccccc1)N=C1SC2CS(=O)(=O)CC2N1c1ccccc1F (centres undefined)	i	x	i	i	i	i
Cc1cc(C)c(C)c(S(=O)(=O)N2CCC(C(=O)Nc3ccncc3)CC2)c1C	i	x	i	i	i	i
Nc1ccc(Oc2ccc(F)cc2)nc1	i	0.562	i	i	i	i
COC(=O)c1ccc(N(CC(=O)NC2CCCCC2)C(=O)CNC(=O)c2ccco2)cc1	i	x	i	i	i	i
CCc1ccc(C2C(C#N)=C(N)C(C#N)(C#N)C3=CCC(C(C)(C)C)CC32)cc1 (centres undefined)	-5.82*	-1.35	i	i	i	i
COc1cccc(NC(=O)CN(C)CC(=O)Nc2ccc(C)c([N+](=O)[O-])c2)c1	i	x	i	i	i	i
